The values that follow come from ChEMBL document CHEMBL1129439, “Synthesis and in vitro characterization of N-[5-(4,5-dihydro-1H-imidazol-2-yl)-2-hydroxy-5,6,7,8- tetrahydronaphthalen-1-yl]methanesulfonamide and its enantiomers: a novel selective alpha 1A receptor agonist” (J Med Chem, 1996).

Bounds are passed on as bounds.

For test [1], the target named is T1, Alpha-1A adrenergic receptor (Homo sapiens) (UniProt P35348).
T1 sequence (whole entry): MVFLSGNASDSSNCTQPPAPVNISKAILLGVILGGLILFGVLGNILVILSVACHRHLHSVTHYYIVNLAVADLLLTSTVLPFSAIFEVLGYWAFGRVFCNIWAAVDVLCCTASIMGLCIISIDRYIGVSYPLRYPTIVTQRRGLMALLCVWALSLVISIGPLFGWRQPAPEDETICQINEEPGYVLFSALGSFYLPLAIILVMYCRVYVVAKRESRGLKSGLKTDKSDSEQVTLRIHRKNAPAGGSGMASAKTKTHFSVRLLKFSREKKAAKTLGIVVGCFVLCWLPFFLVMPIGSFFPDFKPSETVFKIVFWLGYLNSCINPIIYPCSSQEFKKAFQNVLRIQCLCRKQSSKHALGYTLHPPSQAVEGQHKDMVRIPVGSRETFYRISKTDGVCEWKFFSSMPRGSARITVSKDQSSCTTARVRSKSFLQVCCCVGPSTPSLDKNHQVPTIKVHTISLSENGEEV
The experiment in a line: Percent response towards alpha 1A adrenergic receptor in canine prostate using phenylephrine as control agonist. The note with it: Canis lupus familiaris; Prostate gland; target entry is the homologue from another species. It counts as functional, tissue-based.

Test [2] deals with T2, Alpha-1D adrenergic receptor (Rattus norvegicus) (UniProt P23944).
T2 sequence (whole entry): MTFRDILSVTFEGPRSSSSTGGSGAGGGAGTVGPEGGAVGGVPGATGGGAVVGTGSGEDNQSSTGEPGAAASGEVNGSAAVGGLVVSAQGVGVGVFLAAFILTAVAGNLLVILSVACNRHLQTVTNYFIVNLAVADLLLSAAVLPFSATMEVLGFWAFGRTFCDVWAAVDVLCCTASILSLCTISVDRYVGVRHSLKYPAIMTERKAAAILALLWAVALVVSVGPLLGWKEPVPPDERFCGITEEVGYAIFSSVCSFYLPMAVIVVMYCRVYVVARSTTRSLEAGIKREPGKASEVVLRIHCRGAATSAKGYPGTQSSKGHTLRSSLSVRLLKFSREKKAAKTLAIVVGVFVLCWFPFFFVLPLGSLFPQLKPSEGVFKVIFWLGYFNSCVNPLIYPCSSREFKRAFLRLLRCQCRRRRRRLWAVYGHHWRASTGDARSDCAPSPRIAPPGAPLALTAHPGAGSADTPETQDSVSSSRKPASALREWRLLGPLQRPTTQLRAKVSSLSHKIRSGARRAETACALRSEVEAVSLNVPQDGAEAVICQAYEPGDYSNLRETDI
Nature of the test: Percent response towards alpha 1D adrenergic receptor in rat aorta using phenylephrine as control agonist. It counts as functional, tissue-based.

Test [3] deals with T3, Alpha-1B adrenergic receptor (Mesocricetus auratus, UniProt P18841).
T3 sequence (P18841 whole entry): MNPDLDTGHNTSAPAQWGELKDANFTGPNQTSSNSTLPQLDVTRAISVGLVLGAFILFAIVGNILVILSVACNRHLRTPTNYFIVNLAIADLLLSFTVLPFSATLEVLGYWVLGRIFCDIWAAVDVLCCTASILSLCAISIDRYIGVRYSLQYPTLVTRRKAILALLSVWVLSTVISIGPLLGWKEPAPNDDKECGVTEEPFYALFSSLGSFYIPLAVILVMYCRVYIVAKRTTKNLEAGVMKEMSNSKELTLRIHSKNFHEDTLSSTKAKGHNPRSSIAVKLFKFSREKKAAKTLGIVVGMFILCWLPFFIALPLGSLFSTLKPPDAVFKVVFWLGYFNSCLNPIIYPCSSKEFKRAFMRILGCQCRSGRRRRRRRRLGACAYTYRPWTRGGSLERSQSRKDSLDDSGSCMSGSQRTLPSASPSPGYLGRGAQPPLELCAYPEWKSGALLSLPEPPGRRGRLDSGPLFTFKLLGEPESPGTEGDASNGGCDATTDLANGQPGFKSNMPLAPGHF
The experiment in a line: Binding affinity towards hamster clonal Alpha-1B adrenergic receptor. It counts as single protein.

The target in test [4] is T4, Alpha-1A adrenergic receptor (Bos taurus, UniProt P18130).
T4 sequence (P18130 whole entry): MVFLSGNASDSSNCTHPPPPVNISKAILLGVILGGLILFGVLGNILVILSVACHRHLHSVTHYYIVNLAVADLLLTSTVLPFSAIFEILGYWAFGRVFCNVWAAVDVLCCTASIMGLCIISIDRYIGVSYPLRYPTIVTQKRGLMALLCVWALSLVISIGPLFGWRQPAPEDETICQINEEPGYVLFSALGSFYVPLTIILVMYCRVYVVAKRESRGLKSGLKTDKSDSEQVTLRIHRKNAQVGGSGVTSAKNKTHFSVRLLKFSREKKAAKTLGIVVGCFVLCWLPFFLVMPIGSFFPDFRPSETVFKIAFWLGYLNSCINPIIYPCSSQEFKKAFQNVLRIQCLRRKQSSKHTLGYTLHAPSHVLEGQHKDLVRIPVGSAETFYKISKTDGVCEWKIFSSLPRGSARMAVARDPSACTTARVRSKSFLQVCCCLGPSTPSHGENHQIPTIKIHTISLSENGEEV
Nature of the test: Binding affinity towards bovine clonal Alpha-1A adrenergic receptor. In a few lines:
(§1)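 Radioligand binding to cloned receptors: bovine α1a for line 1 and rat α1d for line 2.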

Test [5] concerns the target T5, Alpha-1A adrenergic receptor (Rattus norvegicus) (UniProt P43140).
T5 sequence (whole entry): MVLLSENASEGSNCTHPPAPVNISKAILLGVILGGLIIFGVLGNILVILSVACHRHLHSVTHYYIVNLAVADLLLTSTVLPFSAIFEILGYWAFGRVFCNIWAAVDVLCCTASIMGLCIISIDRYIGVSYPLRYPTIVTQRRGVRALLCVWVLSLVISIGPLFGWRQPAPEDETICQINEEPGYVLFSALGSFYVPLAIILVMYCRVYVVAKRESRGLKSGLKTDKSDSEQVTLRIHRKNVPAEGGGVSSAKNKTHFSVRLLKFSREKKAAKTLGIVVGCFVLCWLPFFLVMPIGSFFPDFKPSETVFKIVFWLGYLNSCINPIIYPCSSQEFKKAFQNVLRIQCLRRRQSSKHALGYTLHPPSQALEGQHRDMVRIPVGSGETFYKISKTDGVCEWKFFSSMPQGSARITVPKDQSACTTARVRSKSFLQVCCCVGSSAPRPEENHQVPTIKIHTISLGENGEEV
The experiment in a line: Percent response towards alpha 1A adrenergic receptor in rat vas deferens using phenylephrine as control agonist. Format: functional, tissue-based.

Test [6] concerns the target T6, Alpha-1D adrenergic receptor (Rattus norvegicus, UniProt P23944).
T6 sequence (P23944 whole entry): T2 sequence (whole entry)
The experiment in a line: In vitro agonist potency towards Alpha-1D adrenergic receptor in rat aorta. It counts as functional, tissue-based.

In test [7] the target is T6, Alpha-1D adrenergic receptor. Nature of the test: Binding affinity towards rat clonal Alpha-1D adrenergic receptor. In a few lines:
as §1

Test [8] has as its target T7, Alpha-1B adrenergic receptor (Rattus norvegicus, UniProt P15823).
T7 sequence (P15823 whole entry): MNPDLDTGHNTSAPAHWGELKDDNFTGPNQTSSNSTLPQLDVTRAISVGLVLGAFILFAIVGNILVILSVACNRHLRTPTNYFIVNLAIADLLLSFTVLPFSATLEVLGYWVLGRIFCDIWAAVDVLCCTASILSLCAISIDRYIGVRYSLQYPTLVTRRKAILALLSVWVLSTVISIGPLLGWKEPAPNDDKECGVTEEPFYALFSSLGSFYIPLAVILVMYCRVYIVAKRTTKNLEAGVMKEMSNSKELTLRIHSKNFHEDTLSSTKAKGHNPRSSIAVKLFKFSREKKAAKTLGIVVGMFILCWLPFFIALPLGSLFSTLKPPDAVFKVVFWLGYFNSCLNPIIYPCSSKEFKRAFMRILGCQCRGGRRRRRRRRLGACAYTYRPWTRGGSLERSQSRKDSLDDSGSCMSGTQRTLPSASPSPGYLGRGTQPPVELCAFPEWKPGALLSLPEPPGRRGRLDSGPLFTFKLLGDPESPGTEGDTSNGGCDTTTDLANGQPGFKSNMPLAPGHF
Nature of the test: In vitro agonist potency towards Alpha-1B adrenergic receptor in rat spleen. It counts as functional, tissue-based.

Turning to `NCC(O)c1ccc(O)c(O)c1` (single isomer, unassigned) [NOREPINEPHRINE], the maximum response (Emax) in test [1] is 117%; in test [2], 113%; in test [5] it was 105%. The Ki in test [3] is 263 nM; in test [4], 447 nM.

With `Cc1cc(C(C)(C)C)c(O)c(C)c1CC1=NCCN1` [OXYMETAZOLINE], the Emax came to 71% in test [1], 83% in test [2] and 80% in test [5]. In test [4], this compound gave a Ki of 13.2 nM.

For `CS(=O)(=O)Nc1c(O)ccc2c1CCC[C@@H]2C1=NCCN1`, the EC50 in test [6] and in test [8] was more than 100000 nM throughout. Further, the Ki in test [7] was 2950 nM; in test [3] it was 17400 nM; in test [4], 1450 nM. The Emax in test [1] was 24%; in test [5] it was 45%.

Consider `CS(=O)(=O)Nc1c(O)ccc2c1CCCC2C1=NCCN1` (stereo not given), for which the response in test [6] was half-maximal at 2570 nM (EC50). Also, the Ki in test [7] was 1350 nM; in test [3] it was 2090 nM; in test [4], 30.2 nM. For the same compound, the Emax in test [1] amounted to 91%; in test [2], 100%; in test [5], 108%.

As for `CNC[C@H](O)c1cccc(O)c1` [PHENYLEPHRINE], the Emax in test [1], in test [2] and in test [5] was 100% in each case. The compound further showed a Ki in test [4] of 933 nM.

As to `CS(=O)(=O)Nc1c(O)ccc2c1CCC[C@H]2C1=NCCN1`, the EC50 in test [6] was 1020 nM; in test [8], 186 nM. Also, the Ki was 1020 nM in test [7], 2820 nM in test [3] and 17.4 nM in test [4]. The values for the Emax in test [1], in test [2] and in test [5] were 63%, 103% and 78%, respectively.
